Measurements as given in ChEMBL document CHEMBL3616436, “Synthesis, cytotoxicity and antimicrobial activity of thiourea derivatives incorporating 3-(trifluoromethyl)phenyl moiety” (Eur J Med Chem, 2015).
≈ marks a conversion by molar mass, not a printed value.

Assays:
[1] = tested on: Vesicular stomatitis virus; experiment: Antiviral activity against Vesicular stomatitis virus ATCC VR 1540 infected in African green monkey Vero 76 cells assessed as reduction of virus-plaque formation after 2 days by crystal violet staining; assay type: functional, organism-based; settings: ATCC VR 1540, Vero, 48 h
[2] = Cytotoxicity against bovine MDBK cells assessed as cell viability after 48 to 96 hrs by MTT assay; assay type: cell-based, Bos taurus; settings: cattle
[3] = Cytotoxicity against BHK cells assessed as cell viability after 48 to 96 hrs by MTT assay; assay type: cell-based, Mesocricetus auratus; settings: hamster
Yellow fever virus = experiment: Antiviral activity against Yellow fever virus 17D infected in BHK cells assessed as protection against virus-induced cytopathogenicity after 3 to 4 days by MTT assay; assay type: functional, cell-based
[4] = Cytotoxicity against African green monkey Vero 76 cells assessed as cell viability after 48 to 96 hrs by crystal violet staining; assay type: cell-based; settings: chlorocebus sabaeus
Coxsackievirus B5 = experiment: Antiviral activity against Human coxsackievirus B5 ATCC VR-29 infected in African green monkey Vero 76 cells assessed as reduction of virus-plaque formation after 3 days by crystal violet staining; assay type: functional, organism-based; settings: Enterovirus B, ATCC VR-29, Vero, 72 h
Method in brief: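 Plaque reduction: Vero-76 at 2x10^5 cells/well grown to confluent monolayers, infected 2 h at 50–100 PFU/well; after removing unadsorbed virus, overlay of D-MEM, 1% inactivated FBS, 0.75% methylcellulose with or without serial compound dilutions; 3 days at 37°C, fixed and stained with crystal violet in 50% ethanol, plaques counted; EC50 by linear regression.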

Staphylococcus aureus [5] = experiment: Antimicrobial activity against Staphylococcus aureus NCTC 4163 at 400 ug after 18 hrs by disc-diffusion method; assay type: functional; settings: NCTC 4163, 18 h, read-out: IZ
Method in brief: (§1)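 Disc diffusion on Mueller-Hinton II agar per CLSI; 9 mm paper discs loaded with 400 µg compound from DMSO solution, dried, placed on agar; growth inhibition zone diameter read after 18 h at 35°C.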

Staphylococcus aureus [6] = experiment: Antimicrobial activity against Staphylococcus aureus ATCC 25923 at 400 ug after 18 hrs by disc-diffusion method; assay type: functional; settings: ATCC 25923, 18 h, read-out: IZ; method in brief: as §1
[7] = tested on: Staphylococcus epidermidis; experiment: Antimicrobial activity against Staphylococcus epidermidis ATCC 12228 at 400 ug after 18 hrs by disc-diffusion method; assay type: functional; settings: ATCC 12228, 18 h, read-out: IZ; method in brief: as §1
Bacillus subtilis = experiment: Antimicrobial activity against Bacillus subtilis ATCC 6633 at 400 ug after 18 hrs by disc-diffusion method; assay type: functional; settings: ATCC 6633, 18 h, read-out: IZ; method in brief: as §1
Micrococcus luteus = experiment: Antimicrobial activity against Micrococcus luteus ATCC 9341 at 400 ug after 18 hrs by disc-diffusion method; assay type: functional; settings: ATCC 9341, 18 h, read-out: IZ; method in brief: as §1
Proteus vulgaris = experiment: Antimicrobial activity against Proteus vulgaris NCTC 4635 at 400 ug after 18 hrs by disc-diffusion method; assay type: functional; settings: NCTC 4635, 18 h, read-out: IZ; method in brief: as §1
Staphylococcus aureus [8] = experiment: Antimicrobial activity against Staphylococcus aureus ATCC 6538 after 18 hrs by twofold serial microdilution method; assay type: functional; settings: ATCC 6538, 18 h
[9] = tested on: Staphylococcus epidermidis; experiment: Antimicrobial activity against Staphylococcus epidermidis ATCC 35984 after 18 hrs by twofold serial microdilution method; assay type: functional; settings: ATCC 35984, 18 h
Staphylococcus aureus [10] = experiment: Antimicrobial activity against hospital methicillin-resistant Staphylococcus aureus 53/05 after 18 hrs by twofold serial microdilution method; assay type: functional; settings: 53/05, 18 h
Method in brief: (§2)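 Twofold serial microdilution in Mueller-Hinton broth. Compound stock was made in DMSO and diluted in sterile water. Tested range was 0.125–512 µg/mL. Final inoculum was 10^5 CFU/mL. Plates were incubated 18 h at 35 °C. MIC is the lowest concentration preventing visible growth.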

Staphylococcus aureus [11] = experiment: Antimicrobial activity against hospital methicillin-resistant Staphylococcus aureus 54/05 after 18 hrs by twofold serial microdilution method; assay type: functional; settings: 54/05, 18 h; method in brief: as §2
Staphylococcus aureus [12] = experiment: Antimicrobial activity against hospital methicillin-resistant Staphylococcus aureus 79/05 after 18 hrs by twofold serial microdilution method; assay type: functional; settings: 79/05, 18 h; method in brief: as §2
[13] = tested on: Staphylococcus epidermidis; experiment: Antimicrobial activity against hospital methicillin-resistant Staphylococcus epidermidis 23/04 after 18 hrs by twofold serial microdilution method; assay type: functional; settings: 23/04, 18 h; method in brief: as §2
[14] = tested on: Staphylococcus epidermidis; experiment: Antimicrobial activity against hospital methicillin-resistant Staphylococcus epidermidis 62/04 after 18 hrs by twofold serial microdilution method; assay type: functional; settings: 62/04, 18 h; method in brief: as §2
[15] = tested on: Staphylococcus epidermidis; experiment: Antimicrobial activity against hospital methicillin-resistant Staphylococcus epidermidis 151/04 after 18 hrs by twofold serial microdilution method; assay type: functional; settings: 151/04, 18 h; method in brief: as §2
Staphylococcus aureus [16] = experiment: Ratio of ciprofloxacin MIC to compound MIC for hospital methicillin-resistant Staphylococcus aureus 53/05 after 18 hrs by twofold serial microdilution method; assay type: functional
Method in brief: (§3)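 Ratio of MICs for ciprofloxacin and test agent, each from twofold serial broth microdilution in Mueller-Hinton broth following CLSI guidelines. DMSO stock was diluted in sterile water to 0.125–512 µg/mL, with a final inoculum of 10^5 CFU/mL.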

Staphylococcus aureus [17] = experiment: Ratio of ciprofloxacin MIC to compound MIC for hospital methicillin-resistant Staphylococcus aureus 79/05 after 18 hrs by twofold serial microdilution method; assay type: functional; method in brief: as §3
Staphylococcus aureus [18] = experiment: Ratio of ciprofloxacin MIC to compound MIC for hospital methicillin-resistant Staphylococcus aureus 80/05 after 18 hrs by twofold serial microdilution method; assay type: functional; method in brief: as §3
Staphylococcus aureus [19] = experiment: Ratio of ciprofloxacin MIC to compound MIC for hospital methicillin-resistant Staphylococcus aureus 81/05 after 18 hrs by twofold serial microdilution method; assay type: functional; method in brief: as §3
Staphylococcus aureus [20] = experiment: Ratio of ciprofloxacin MIC to compound MIC for hospital methicillin-resistant Staphylococcus aureus 522/11 after 18 hrs by twofold serial microdilution method; assay type: functional; method in brief: as §3
[21] = tested on: Staphylococcus epidermidis; experiment: Ratio of ciprofloxacin MIC to compound MIC for hospital methicillin-resistant Staphylococcus epidermidis […]/[…] after 18 hrs by twofold serial microdilution method; assay type: functional, 16/04
[22] = tested on: Staphylococcus epidermidis; experiment: Ratio of ciprofloxacin MIC to compound MIC for hospital methicillin-resistant Staphylococcus epidermidis 24/04 after 18 hrs by twofold serial microdilution method; assay type: functional
[23] = tested on: Staphylococcus epidermidis; experiment: Ratio of ciprofloxacin MIC to compound MIC for hospital methicillin-resistant Staphylococcus epidermidis 31/04 after 18 hrs by twofold serial microdilution method; assay type: functional; method in brief: as §3
[24] = tested on: Staphylococcus epidermidis; experiment: Ratio of ciprofloxacin MIC to compound MIC for hospital methicillin-resistant Staphylococcus epidermidis 62/04 after 18 hrs by twofold serial microdilution method; assay type: functional; method in brief: as §3
[25] = tested on: Staphylococcus epidermidis; experiment: Ratio of ciprofloxacin MIC to compound MIC for hospital methicillin-resistant Staphylococcus epidermidis 63/04 after 18 hrs by twofold serial microdilution method; assay type: functional; method in brief: as §3
[26] = tested on: Staphylococcus epidermidis; experiment: Ratio of ciprofloxacin MIC to compound MIC for hospital methicillin-resistant Staphylococcus epidermidis 76/04 after 18 hrs by twofold serial microdilution method; assay type: functional; method in brief: as §3
[27] = tested on: Staphylococcus epidermidis; experiment: Ratio of ciprofloxacin MIC to compound MIC for hospital methicillin-resistant Staphylococcus epidermidis 151/04 after 18 hrs by twofold serial microdilution method; assay type: functional; method in brief: as §3
[28] = tested on: Mycobacterium tuberculosis; experiment: Antimycobacterial activity against Mycobacterium tuberculosis H37Rv ATCC 25618; assay type: functional
Method in brief: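 Classical test-tube successive-dilution method in Youmans' modification of Proskauer and Beck liquid medium with 10% bovine serum. Inoculum came from 14-day cultures. DMSO stock was 10 mg/mL, diluted geometrically in medium. Tubes were incubated at 37 °C. Concentrations tested were 3.1, 6.2, 12.5, 25, 50 and 100 µg/ml. MIC is the minimum concentration inhibiting growth relative to compound-free tubes.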

Fc1ccc(NC(=S)Nc2cccc(C(F)(F)F)c2)cc1Cl
EC50 [1]: > 20 µM
CC50 [2]: 11 µM
CC50 [3]: 10 µM
EC50 (Yellow fever virus): > 10 µM
CC50 [4]: 20 µM
EC50 (Coxsackievirus B5): > 20 µM
zone of inhibition at 400 µg/disc (Staphylococcus aureus [5]): 30 mm
zone of inhibition at 400 µg/disc (Staphylococcus aureus [6]): 27 mm
zone of inhibition at 400 µg/disc [7]: 30 mm
zone of inhibition at 400 µg/disc (Bacillus subtilis): 30 mm
zone of inhibition at 400 µg/disc (Micrococcus luteus): 32 mm
zone of inhibition at 400 µg/disc (Proteus vulgaris): 14 mm
MIC (Staphylococcus aureus [8]): 1 µg/mL (≈ 2.87 µM)
MIC [9]: 2 µg/mL (≈ 5.73 µM)
MIC (Staphylococcus aureus [10]): 1 µg/mL (≈ 2.87 µM)
MIC (Staphylococcus aureus [11]): 1 µg/mL (≈ 2.87 µM)
MIC (Staphylococcus aureus [12]): 1 µg/mL (≈ 2.87 µM)
MIC [13]: 1 µg/mL (≈ 2.87 µM)
MIC [14]: 0.5 µg/mL (≈ 1.43 µM)
MIC [15]: 2 µg/mL (≈ 5.73 µM)
Ratio (Staphylococcus aureus [16]): 128
Ratio (Staphylococcus aureus [17]): 128
Ratio (Staphylococcus aureus [18]): 128
Ratio (Staphylococcus aureus [19]): 128
Ratio (Staphylococcus aureus [20]): 128
Ratio [21]: 128
Ratio [22]: 128
Ratio [23]: 128
Ratio [24]: 128
Ratio [25]: 128
Ratio [26]: 128
Ratio [27]: 128
MIC [28]: 50 µg/mL (≈ 143 µM)
